Assay results: PubChem BioAssay
Calls of active or inactive are those of the source.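 Rule for the calls, unless noted: active = viability at or under a set limit in both replicates, limit being median viability minus 3 SD (cut at about 48% in these data, passing the limit was not always enough); inconclusive = at or under the limit in just one replicate; inactive = at or above the limit in both replicates.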

Columns and labels:
[1] = SK-BR-3 cell growth inhibitors, pilot screen, 24 h, human (AID 572;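 active = viability at or below 10% of carrier control in both of two separate runs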;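 note: compound exposure lasted between 18 and 24 h rather than exactly 24 h; 100% = carrier-treated control wells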); conditions: SK-BR-3 viability, CellTiter-Glo luminescence, at 10 µM, stronger effect = lower value
[2] = HUVEC growth inhibition – cell-based, human, primary screen (AID 575;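 active = viability at or below 30% in both replicate assays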;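 note: 100% = median of untreated cell wells with 0.1% DMSO on each plate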); conditions: HUVEC proliferation, CellTiter-Glo luminescence, 72 h; at 10 µM; stronger effect = lower value
In short: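 Test system: primary human umbilical vein endothelial cells; medium: endothelial basal medium with 2% FBS plus growth supplements; dosing: 10 µM compound only; times: 72 h treatment at 37 °C; signal: CTG luminescence; read-out: % viability relative to median vehicle-well signal on each plate; control set: vehicle and MePR control wells; plate: 384-well, collagen-coated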

[3] = growth inhibitors of H69AR lung tumor, primary screen, human, duplicate replicates (AID 580); conditions: H69AR lung tumor cells viability, ATP luminescence, 72 h; at 10 µM; stronger effect = lower value;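 note: 100% = mean luminescence of untreated wells and 0% = no signal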
[4] = reversal of MRP1-mediated doxorubicin resistance, pilot screen, H69AR cells, doxorubicin co-treatment (AID 601;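 active = viability loss from added drug above about 55%, and viability with drug at most 40%, in both replicates, limit read from the data, passing the limit was not always enough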); conditions: CellTiter-Glo, 72 h, at 10 µM; for differential viability (reversal): stronger effect = higher value
[5] = 384-well plate pilot, post-Golgi transport modulator project, inhibition of yeast transport mutant growth (AID 636; in the data active = inhibition above about 31%); conditions: absorbance 615 nm, about 18 h, stronger effect = higher value
[6] = growth suppression of yeast trafficking mutant, preliminary HTS, modulators of trafficking downstream of Golgi apparatus project, 1536-format plate, OD 615 nm (AID 637; in the data active = inhibition above about 30%); conditions: yeast transport mutant growth, absorbance 615 nm, 18 h; stronger effect = higher value
[7] = H69AR cells + 2 uM doxorubicin, measured here: viability with 2 uM doxorubicin, stronger effect = lower value
[8] = H69AR cells, compound alone cytotoxicity

SMILES	viability [1]	viability [2]	viability [3]	differential viability (reversal) ([4]; H69AR cells + 2 uM doxorubicin)	viability [4, 7] [%]	viability [4, 8] [%]	inhibition [5]	inhibition [6]
CCC1CCCCN1S(=O)(=O)c1ccc(C(=O)Nc2nnc(-c3ccccc3Cl)o2)cc1 (configuration not stated)	74% (inactive)	13.5% (active)	20.1% (active)	-21.7% (inactive)	41.8	20.1	-0.13% (inactive)	11.6% (inactive)
CC(=O)Nc1ccccc1O	111% (inactive)	102% (inactive)	96.1% (inactive)	0.37% (inactive)	95.7	96.1	-0.13% (inactive)	4.5% (inactive)
CN(CCNC(=O)c1ccc(N2CCCC2=O)cc1)CCc1ccccc1	72% (inactive)	99% (inactive)	101% (inactive)	8.74% (inactive)	92.6	101	-7.95% (inactive)	4.36% (inactive)
Cc1ccc2c(CC(=O)OCc3csc(C)n3)coc2c1	106% (inactive)	90.3% (inactive)	98.5% (inactive)	2.5% (inactive)	96	98.5	-8.78% (inactive)	3.77% (inactive)
COc1cc2c(C#N)c(N3CCOCC3)nc(N)c2c(N)n1	85% (inactive)	90% (inactive)	75.2% (inactive)	8.29% (inactive)	67	75.2	-0.13% (inactive)	0.82% (inactive)
O=C(CSc1nnc(-c2ccccn2)n1Cc1ccccc1)N1CCCC1	109% (inactive)	104% (inactive)	98.8% (inactive)	10.9% (inactive)	87.9	98.8	-8.67% (inactive)	-6% (inactive)
CC(O)c1cc2c(cc1NC(=O)c1cnn3c1NC(c1ccco1)CC3C(F)(F)F)OCO2 (configuration not stated)	93% (inactive)	97.2% (inactive)	86.3% (inactive)	0.405% (inactive)	85.9	86.3	0.65% (inactive)	-1.97% (inactive)
CCCCNC(=O)NS(=O)(=O)c1ccc(C)cc1	97% (inactive)	76.7% (inactive)	95.3% (inactive)	-5.94% (inactive)	101	95.3	-1.04% (inactive)	-2.5% (inactive)
CCN(CC)CCOC(=O)C1(C2CCCCC2)CCCCC1	114% (inactive)	72.7% (inactive)	86.3% (inactive)	3.1% (inactive)	83.2	86.3	-2.6% (inactive)	-3.33% (inactive)
Cc1ccc(-c2nnc(N3CCN(C(=O)CN4C(=O)c5ccccc5C4=O)CC3)c3ccccc23)cc1	84% (inactive)	73% (inactive)	94% (inactive)	-0.335% (inactive)	94.3	94	-1.23% (inactive)	-4.03% (inactive)
Cn1c(=O)cc(OCCCC(=O)N2CCCCC2)c2ccccc21	98% (inactive)	87.5% (inactive)	91.5% (inactive)	12% (inactive)	79.5	91.5	-1.82% (inactive)	0.98% (inactive)
COc1ccccc1N(CC(=O)NC1CCCC1)C(=O)c1csnn1	97% (inactive)	89.7% (inactive)	90% (inactive)	32.5% (inactive)	57.5	90	-1.47% (inactive)	-8.36% (inactive)
Cc1cc(C)nc(SC2=CS(=O)(=O)c3ccccc32)n1	102% (inactive)	73.5% (inactive)	14.8% (active)	-7.5% (inactive)	22.3	14.8	-1.2% (inactive)	-1.27% (inactive)
Cc1ccc(-n2c(N)c(C(N)=O)sc2=S)cc1	87% (inactive)	112% (inactive)	87.9% (inactive)	-0.38% (inactive)	88.3	87.9	-3.24% (inactive)	0.73% (inactive)
Cc1cc(Cl)c(S(=O)(=O)Nc2ccc3c(c2)OCCO3)cc1OCC(N)=O	78% (inactive)	107% (inactive)	97.2% (inactive)	11.7% (inactive)	85.5	97.2	0.27% (inactive)	4.84% (inactive)
Cc1ccc2c(C(=O)CN3CCSCC3)c(C)[nH]c2c1	120% (inactive)	91.8% (inactive)	74.2% (inactive)	-0.745% (inactive)	75	74.2	-3.07% (inactive)	-3.82% (inactive)
COc1ccc(-n2c(SCC(=O)N3CCCCC3C)nnc2-c2cccnc2)cc1 (configuration not stated)	87% (inactive)	98.7% (inactive)	102% (inactive)	10.5% (inactive)	91.1	102	-5.54% (inactive)	2% (inactive)

SMILES	viability [1]	viability [2]	viability [3]	differential viability (reversal) ([4]; H69AR cells + 2 uM doxorubicin)	viability [4, 7] [%]	viability [4, 8] [%]	inhibition [5]	inhibition [6]
Cc1nnc(SCc2nnc(-c3ccccc3Br)o2)n1-c1ccccc1	86% (inactive)	87.5% (inactive)	90.2% (inactive)	-3.37% (inactive)	93.6	90.2	0.41% (inactive)	0% (inactive)
O=C(Nc1ccncc1)C1c2ccccc2Oc2ccccc21	121% (inactive)	100% (inactive)	92.3% (inactive)	-8.33% (inactive)	101	92.3	-2.3% (inactive)	14.4% (inactive)
CC(C)NC(=O)Nc1cccs1	115% (inactive)	99.5% (inactive)	92.1% (inactive)	-3.51% (inactive)	95.6	92.1	2.47% (inactive)	-0.82% (inactive)
CCCCc1c(O)nc(SCC(=O)Nc2ccc3c(c2)CCC3)[nH]c1=O	96% (inactive)	79.7% (inactive)	94.8% (inactive)	10.9% (inactive)	83.9	94.8	-3.73% (inactive)	-2.91% (inactive)
Cc1cc(C)cc(C(=O)N2CCC(C(N)=O)CC2)c1	91% (inactive)	105% (inactive)	97.2% (inactive)	9.71% (inactive)	87.5	97.2	-8.78% (inactive)	0% (inactive)
CCNC(=O)CC1C(=O)N(c2ccccc2)C(=O)N1CCC(C)C (configuration not stated)	117% (inactive)	95.9% (inactive)	93.5% (inactive)	13.9% (inactive)	79.6	93.5	-0.78% (inactive)	-0.82% (inactive)
Cc1ccc(NC(=O)CN(C)S(=O)(=O)c2cccc3nsnc23)cc1Cl	103% (inactive)	83.3% (inactive)	84.5% (inactive)	-7.79% (inactive)	92.2	84.5	1.76% (inactive)	-3.09% (inactive)
CCN(CC)CCCN1C(=O)C(=O)/C(=C(/O)c2ccc3c(c2)OCO3)C1c1ccccn1 (configuration not stated)	97% (inactive)	82.4% (inactive)	93.3% (inactive)	4.7% (inactive)	88.6	93.3	-5.89% (inactive)	0.32% (inactive)
O=C(Nc1ccccc1)N(CCCN1CCOCC1)Cc1cc2cc3c(cc2[nH]c1=O)OCCO3	96% (inactive)	82.3% (inactive)	67.6% (inactive)	2.71% (inactive)	64.9	67.6	2.13% (inactive)	3.45% (inactive)
COc1ccc(CCNC(=O)CSCc2n[nH]c(=O)[nH]2)cc1OC	110% (inactive)	89.3% (inactive)	88.5% (inactive)	-0.08% (inactive)	88.6	88.5	-10.7% (inactive)	0% (inactive)
O=C(CSc1nnc(NC(=O)C2CCC2)s1)NC1CC1	100% (inactive)	106% (inactive)	106% (inactive)	12.2% (inactive)	93.4	106	-6.76% (inactive)	2% (inactive)
N#Cc1c(NCc2ccccc2)ccnc1NCc1cccnc1	78% (inactive)	59.2% (inactive)	98.6% (inactive)	4.3% (inactive)	94.3	98.6	-6.08% (inactive)	-0.55% (inactive)
O=C(NCCN1CCOCC1)NC1(C(F)(F)F)Oc2ccc(Cl)cc2O1 (configuration not stated)	107% (inactive)	57.1% (inactive)	22.6% (active)	-16.8% (inactive)	39.5	22.6	-7.53% (inactive)	0% (inactive)
Nc1ccc(S(=O)(=O)c2cccc(N)c2)cc1	62% (inactive)	100% (inactive)	96.2% (inactive)	11.8% (inactive)	84.4	96.2	-9.18% (inactive)	1.64% (inactive)
CC1(C)S[C@@H]2[C@H](NC(=O)[C@H](N)c3ccccc3)C(=O)N2[C@H]1C(=O)O	103% (inactive)	93.8% (inactive)	107% (inactive)	15.6% (inactive)	91.4	107	-5.32% (inactive)	3.33% (inactive)
CCCN(CCC)S(=O)(=O)c1ccc(C(=O)O)cc1	99% (inactive)	96.2% (inactive)	97.2% (inactive)	10.1% (inactive)	87.1	97.2	-0.52% (inactive)	-1.5% (inactive)
O=C(CCNNC(=O)c1ccncc1)NCc1ccccc1	72% (inactive)	84.7% (inactive)	93.5% (inactive)	6.55% (inactive)	87	93.5	-7.53% (inactive)	-2.67% (inactive)
